Assay outcomes from PubChem.
Compounds with a hit are over-represented: about 0.99% of the library has one in this group of screens.
GSK3A inh: inhibitors of human GSK-3 alpha kinase; actives 0.1% (n = 320,000); ADP-Glo luminescence, 60 min; inhibition, % at 10 µM;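 active means more than half of replicates show inhibition above 20%; inconclusive means some but at most half of replicates above 20% inhibition; inactive means no replicate shows inhibition above 20%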;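 further: GST-tagged GSK-3 alpha with peptide substrate and 25 µM ATP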
Target sequence (P49840 whole entry, looked up): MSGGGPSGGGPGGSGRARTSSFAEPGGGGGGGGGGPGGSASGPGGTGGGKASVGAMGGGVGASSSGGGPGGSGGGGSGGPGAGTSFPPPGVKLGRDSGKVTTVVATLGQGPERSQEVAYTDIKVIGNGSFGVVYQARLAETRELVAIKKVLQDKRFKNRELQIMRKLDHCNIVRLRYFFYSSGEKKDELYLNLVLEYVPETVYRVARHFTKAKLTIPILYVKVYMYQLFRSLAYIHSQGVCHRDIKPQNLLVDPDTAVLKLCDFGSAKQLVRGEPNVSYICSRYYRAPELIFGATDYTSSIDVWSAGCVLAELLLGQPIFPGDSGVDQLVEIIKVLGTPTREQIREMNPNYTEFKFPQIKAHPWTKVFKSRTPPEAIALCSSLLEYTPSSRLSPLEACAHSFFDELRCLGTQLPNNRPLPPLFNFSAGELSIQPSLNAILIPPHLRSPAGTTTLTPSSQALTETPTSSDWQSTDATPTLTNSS
AI-2 QS modul: modulators of Vibrio harveyi AI-2 quorum sensing system; Vibrio harveyi JMH597 AI-2 luminescence/OD600 ratio, 9 h; stronger effect = lower value; strain lacks LuxN and CqsS sensors; 0 = neutral-control median; activity change, % at 7.5 µM; actives 0.4% (n = 300,000); AID 2094; in the data active means activity change below about -75%, passing the limit was not always enough; inconclusive means no clear call, values can overlap the other calls;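 further: luminescence divided by OD600 gain over 9 h not by final OD600 alone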
STK33 inh: inhibitors of human STK33 kinase; Q9BYT3; purified STK33, MBP phosphorylation, ADP-Glo luminescence; inhibition, % at 10 µM; actives 0.073% (n = 320,000); AID 2661;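 active means inhibition at or above 25%, using the most active replicate where run in duplicate; inactive means inhibition below 25%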
GSK3B inh: inhibitors of human GSK3beta kinase; activity score (negative = inhibition), % at 10 µM; actives 0.038% (n = 300,000); P49841; GST-GSK3beta kinase, ADP-Glo luminescence, 60 min; stronger effect = lower value; AID 2097;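 active means more than half of replicate wells score below -50%, meaning over 50% inhibition versus plate controls; inconclusive means some replicates but at most half score below -50%; inactive means no replicate scores below -50%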
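Test system: GST-tagged human GSK3beta kinase, cell-free; evaluation: activity score scaled between in-plate DMSO and GW8510 controls; measured by: ADP-Glo luminescence; incubation: 60 min reaction, RT; benchmarks: DMSO and 20 µM GW8510; reagent: peptide substrate plus 25 µM ATP (final); medium: Tris/MgCl2 kinase buffer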
Rce1 inh: yeast Ras-converting enzyme inhibition | Q03530 | yeast membranes, quenched prenylated peptide cleavage fluorescence | calls only | actives 0.27% (n = 290,000) | AID 2563;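 active means fall in fluorescence gain of 50% or more versus controls, with final raw signal at or below 3038400; inconclusive means same 50% fall but final raw signal above 3038400; inactive means fall in fluorescence gain under 50%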
DYRK1A inh: blocks rat Dyrk1A kinase activity; ADP-Glo luminescence, NFATc1 peptide; inhibition, % at 12.5 µM; actives 0.43% (n = 310,000); Q63470; in the data active means inhibition above about 50%
Hits are given with their value; – = inactive; ? = inconclusive; · = not tested or not shown; + = active, no number.

SMILES	GSK3A inh	AI-2 QS modul	STK33 inh	GSK3B inh	Rce1 inh	DYRK1A inh
CC1(C)CC(=O)C=C(NCc2ccccc2)C1	–	–	–	–	–	–
Nc1ccc2c(C(F)(F)F)cc(C(F)(F)F)nc2n1	–	–	–	–	+	–
CC(OC(=O)Cc1c[nH]c2ccccc12)C(=O)NC1CCCCC1C (stereo not drawn)	–	·	–	·	·	–
CCn1c(SCC(=O)NC2CCCC2)nnc1-c1ccncc1	–	–	–	–	–	–
Nc1nonc1-n1nnc(C(=O)N/N=C/c2cccc(O)c2)c1CN1CCCC1	·	–	–	–	–	–
CN(C)S(=O)(=O)c1ccc(NC(=S)NC(=O)C2CCC2)cc1	–	-76	–	–	–	–
CCOc1ccc(-n2ccnc(SCC(=O)NC3CCCC3)c2=O)cc1	–	–	–	–	+	–
CCOc1ccc(S(=O)(=O)NCCC(=O)NC2CCC(C)CC2)cc1 (stereo not drawn)	–	·	–	·	·	–
N#Cc1nc(-c2ccccc2Cl)oc1NCc1ccco1	–	-80	–	–	–	–
COc1ccc(NC(=O)COC(=O)c2ccc([N+](=O)[O-])o2)cc1Cl	–	-89	–	–	–	–
Cc1ccccc1S(=O)(=O)c1cc(C#N)c(=O)[nH]c1N	–	–	–	–	+	–
COc1ccc2c(c1)-c1c(ssc1=S)C(C)(C)N2	–	–	–	-60	–	–
O=C(Cn1nc2ccccc2n1)N/N=C/c1cc([N+](=O)[O-])ccc1O	–	-86	–	–	–	–
C#CCNC(=O)C1=C[C@@H](C2CCCCC2)C[C@@H](OCc2ccc(CO)cc2)O1	–	–	–	–	+	–
CN(Cc1nc2ccccc2c(=O)[nH]1)C(=O)c1cc(-c2ccc(Br)cc2)nc2ccccc12	·	·	·	·	·	–
Cc1ccc(NC(=O)c2ccc(=O)[nH]c2)cc1S(=O)(=O)N1CCCCCC1	–	·	–	·	·	–
O=C(CCN1C(=O)c2ccccc2C1=O)Nc1ccc(-c2nc3ccccc3o2)cc1	–	–	–	–	–	–
Cc1ccc(C2(C)NC(=O)N(CC(=O)NNC(=O)c3cc(C)oc3C)C2=O)cc1 (stereo not drawn)	–	-79	–	–	–	–
COCCN(C(=O)c1snc(C(N)=O)c1N)C(C(=O)NC1CCCCC1)c1ccc(OC)c(OC)c1 (stereo not drawn)	–	–	–	–	–	·
CN1CCN(C(c2ccccn2)c2cc(Cl)c3cccnc3c2O)CC1 (stereo not drawn)	–	–	–	–	–	–
Cc1oc2c(Cl)c(Cl)c(O)c(CN(C)C)c2c1C(=O)c1ccc(Cl)cc1	70	–	–	–	–	–
CN(C)c1ccc(N=Nc2nc3ccccc3n2C)cc1	–	–	–	–	–	–
CCN(CC)CCn1c(=S)[nH]c2cc(C(=O)NCc3ccccc3Cl)ccc2c1=O	–	–	–	–	–	–
CC(C)c1ccc(NS(=O)(=O)c2ccc3c(c2)NC(=O)CO3)cc1	·	-84.8	·	–	–	–
Cc1ccc(C(=O)NC(=S)NNC(=O)c2ccccc2)cc1	–	-150	–	–	–	–
SMILES	GSK3A inh	AI-2 QS modul	STK33 inh	GSK3B inh	Rce1 inh	DYRK1A inh
CCC(CC)c1nnc(NC(=O)CCCN2C(=O)c3ccccc3C2=O)s1	–	–	–	–	–	–
CN1C(=O)/C(=C/c2ccccc2F)Sc2ccc(C(=O)N3CCCC3)cc21	–	–	–	–	–	–
Oc1c(C(c2ccc(Cl)cc2)N2CCCC2)cc(Cl)c2cccnc12 (stereo not drawn)	–	-121	·	–	–	–
CCOc1cc(C(=O)N2CCC3(CC2)NCCc2[nH]cnc23)cc(OCC)c1OCC	–	–	–	–	–	–
O=c1c(/C=N/O)c(Nc2ccccc2)nc2ccccn12	–	–	57	–	–	·
Oc1c(C=NCc2ccccc2)sc2ccccc12	–	-92	–	–	–	–
O=C(NNC(=O)c1c(O)c2ccccc2[nH]c1=O)c1ccccc1Br	–	–	–	–	–	–
O=C(Nc1ccccc1C(=O)O)c1cccc(C(=O)Nc2ccccc2C(=O)O)c1	–	–	57.4	–	–	–
Nc1nonc1-n1nnc(C(=O)N/N=C/c2ccc(O)cc2)c1CN1CCCCCC1	83.1	–	–	-63.9	–	–
Cc1csc(NC(=O)c2ccccc2O)n1	–	–	–	–	+	–
CNC(=O)NC(=O)CSc1nc(-c2cccs2)c(C#N)c(=O)[nH]1	·	–	·	-75.2	–	–
CC(C)c1ccc(NC(=O)COc2ccccn2)cc1	–	-82.7	·	–	–	–
O=C(c1ccc(Cn2cnnn2)cc1)N1CCCC(Nc2ccc(F)cc2)C1 (stereo not drawn)	–	–	–	–	+	–
CCOC(=O)CC(NS(=O)(=O)c1ccc2[nH]c(=O)sc2c1)c1ccc(C)cc1 (stereo not drawn)	–	–	–	–	–	–
O=C(Cn1cnc([N+](=O)[O-])n1)N/N=C/c1cc(Cl)ccc1O	–	-84	–	–	–	–
CCOc1ccc(NC(=O)Cc2ccc(S(=O)(=O)N3CCCCC3)cc2)cc1OCC	–	·	–	·	·	·
Fc1ccccc1CSc1nnc(-c2cccnc2)o1	–	-92	–	–	–	–
O=C(CSc1nc(-c2cccs2)cc(C(F)(F)F)n1)NCCCn1ccnc1	–	–	–	–	–	–
O=C(COC(=O)c1ccc(NC(=O)C2CC=CCC2C(=O)O)cc1)c1ccccc1 (stereo not drawn)	–	–	–	–	–	–
COc1ccc(CC(=O)Nc2ccc(S(=O)(=O)NC(C)C)cc2)cc1	–	–	–	–	–	–
c1ccc2c(c1)[nH]c1c(N3CCOCC3)ncnc12	–	–	–	–	–	–
Oc1ccc(/C=N/NC(=S)N/N=C/c2ccc(O)cc2)cc1	–	–	30	–	–	–
O=C(CCc1ccccc1)NNC(=S)NC(=O)c1ccccc1	–	-309	–	–	–	–
N/C(=N\OC(=O)COc1ccc(Cl)cc1)c1cccnc1	·	?	·	–	–	–
Cc1cccc(C(CC(=O)NCc2ccco2)c2ccccc2)c1O (stereo not drawn)	–	–	–	–	–	–
SMILES	GSK3A inh	AI-2 QS modul	STK33 inh	GSK3B inh	Rce1 inh	DYRK1A inh
Cn1c(N=Nc2ccccc2)nc2ccccc21	–	–	34	–	–	–
c1ccc(-c2csc3ncnc(NCc4ccccn4)c23)cc1	–	–	–	–	–	·
O=C(NCC1CCCO1)c1ccccc1NS(=O)(=O)c1ccc(F)cc1 (stereo not drawn)	–	·	–	·	·	–
O=C(NNc1nc2ccccc2s1)c1ccc(F)cc1	·	-77	·	–	–	–
N#C/C(=N\Nc1cccc(C(F)(F)F)c1)C(=O)c1ccsc1	–	–	–	–	–	–
COc1ccc(/C=C/C(=O)OCC(=O)NC2CCCC2)cc1	–	·	–	·	·	·
